{"data": "Measurements collected from several papers", "observed": "cell growth or viability", "note": "Compare with care: the assays were run in different laboratories."}
{"SMILES": "CC(C)C[C@H](NC(=O)OCc1ccccc1)C(=O)N[C@@H](CC(C)C)C(=O)N[C@@H](CC(C)C)C(=O)C(=O)Nc1cccc2ncccc12", "cell line": "RPMI-8226", "test": "MTS", "conditions": "72 h", "measurement": "IC50", "result": "0.134 µM"}
{"SMILES": "O=C(O)CCCc1ccc(N(CCCl)CCCl)cc1", "cell line": "OVCAR-3", "test": "CCK-8", "conditions": "48 h", "measurement": "IC50", "result": "29.4 µM"}
{"SMILES": "CCCCC/C=C\\C/C=C\\C/C=C\\C/C=C\\CCCC(=O)NCCO", "cell line": "ReNcell VM", "test": "imaging", "conditions": "24 h", "measurement": "IC50", "result": "~11.4 µM"}
{"SMILES": "CC(C)C[C@H](NC(=O)OCc1ccccc1)C(=O)N[C@@H](Cc1ccccc1)C(=O)N[C@@H](CC(C)C)C(=O)C(=O)Nc1ccccc1", "cell line": "RPMI-8226", "test": "MTS", "conditions": "72 h", "measurement": "IC50", "result": "0.843 µM"}
{"SMILES": "Cc1cc(N(CCOS(C)(=O)=O)CCOS(C)(=O)=O)ccc1C=O", "cell line": "ACHN", "measurement": "IC50", "result": "0.263 µg/mL"}
{"SMILES": "COc1cc2c3c(n(CCCNCCO)c(=O)c2cc1OC)-c1cc2c(cc1C3=O)OCO2", "cell line": "OVCAR-3", "measurement": "GI50", "result": "500 nM"}
{"SMILES": "CCOP(=S)(OCC)Oc1nc(Cl)c(Cl)cc1Cl", "cell line": "ReNcell VM", "test": "imaging", "conditions": "24 h", "measurement": "IC50", "result": "~11.6 µM"}
{"SMILES": "C[C@H]1CN(c2ccncc2NC(=O)c2ccc(F)c(-c3c(F)cccc3F)n2)C[C@@H](N)[C@@H]1O", "cell line": "RPMI-8226", "test": "thymidine uptake", "measurement": "GI50", "result": "156 nM"}
